Experimental data published in ChEMBL document CHEMBL1122914, “Synthesis and biological activity of pentapeptide analogues of the potent angiotensin converting enzyme inhibitor 5(S)-benzamido-4-oxo-6-phenylhexanoyl-L-proline” (J Med Chem, 1985).

Columns and labels:
Format in all cases: functional
[1] = Percent recovery of compound in rats over 24 hr when administered orally at a dose of 4.3 mg, 4.09(uCi); and activity calculated from bile of rats at time (5-6 h)
Procedure, shortened: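 Adult male Sprague-Dawley rats were fasted overnight, with chow and water otherwise ad libitum. The tritiated proline-4-labelled analogue was given orally in dilute NaHCO3. Bile was collected at timed intervals and urine over 24 h. Aliquots were counted by liquid scintillation, with quench correction by automatic external standardization and a quench curve. Recovery was expressed as percent of the dosed radioactivity.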

Rattus norvegicus [2] = experiment: Compound was evaluated for change in blood pressure value in hypertensive rats by peroral administration at a dose of 6.4 mg/kg at 8 hr; settings: route oral
Procedure, shortened: (§1)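 One-clip/two-kidney renal hypertension was induced with a silver clip on the left renal artery, leaving the other kidney intact. Several weeks later, rats were cannulated and those with mean pressure above 160 mmHg were used. Four conscious rats per compound received an oral dose in 0.25% methylcellulose (5 mL/kg), and two received vehicle only. Mean aortic pressure was read before dosing, hourly for 8 h, and at 24 h.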

Rattus norvegicus [3] = experiment: Compound was evaluated for its base line value in hypertensive rats by peroral administration at a dose of 6.4 mg/kg; settings: route oral; procedure, shortened: as §1
Rattus norvegicus [4] = experiment: Compound was evaluated for maximum effect in hypertensive rats by peroral administration at a dose of 6.4 mg/kg; settings: route oral; procedure, shortened: as §1
Rattus norvegicus [5] = experiment: Compound was evaluated for itschange in blood pressure value on hypertensive rats by peroral administration at a dose of 3.0 mg/kgat 4 hr; settings: dose 3 mg/kg; route oral; procedure, shortened: as §1
Rattus norvegicus [6] = experiment: Compound was evaluated for its maximum effect value on hypertensive rats by peroral administration at a dose of 3.0 mg/kg; settings: route oral
Rattus norvegicus [7] = experiment: Compound was evaluated for its base line value on hypertensive rats by peroral administration at a dose of 3.0 mg/kg; settings: route oral
Rattus norvegicus [8] = experiment: Compound was evaluated for its base line value on hypertensive rats by peroral administration at a dose of 30 mg/kg; settings: route oral
Rattus norvegicus [9] = experiment: Compound was evaluated for itschange in blood pressure value on hypertensive rats by peroral administration at a dose of 30 mg/kg at 8 hr; settings: route oral
Rattus norvegicus [10] = experiment: Compound was evaluated for its maximum effect value on hypertensive rats by peroral administration at a dose of 30 mg/kg; settings: route oral
Rattus norvegicus [11] = experiment: Compound was evaluated for maximum effect in hypertensive rats by peroral administration at a dose of 3.0 mg/kg; settings: route oral
Rattus norvegicus [12] = experiment: Compound was evaluated for change in blood pressure in hypertensive rats by peroral administration at a dose of 3.0 mg/kg at 1 hr; settings: route oral

For [3H]C1CC(C(=O)O)N(C(=O)CCC(=O)C(Cc2ccccc2)NC(=O)C(CCCCN)NC(=O)C2CCC2)C1 (configuration not stated), the Recovered radioactivity [1] was 1.42%.

In the case of CC(CC(=O)C(Cc1ccccc1)NC(=O)C(CCCCN)NC(=O)C1CCC1)C(=O)N1CCCC1C(=O)O.O=C(O)C(F)(F)F (configuration not stated), the “Mean aortic blood pressure” value (Rattus norvegicus [2]) is reported as -5 mmHg, the “Mean aortic blood pressure” value (Rattus norvegicus [3]) is reported as 186 mmHg and the “Mean aortic blood pressure” value (Rattus norvegicus [4]) is reported as 181 mmHg.

In the case of NCCCCC(NC(=O)C1CCC1)C(=O)NC(Cc1ccccc1)C(=O)CCC(=O)N1CCCC1C(=O)O.O=C(O)C(F)(F)F (configuration not stated), the “Mean aortic blood pressure” value (Rattus norvegicus [5]) is reported as -22 mmHg, the “Mean aortic blood pressure” value (Rattus norvegicus [6]) is reported as 173 mmHg and the “Mean aortic blood pressure” value (Rattus norvegicus [7]) is reported as 195 mmHg.

With O=C(N[C@@H](Cc1ccccc1)C(=O)CCC(=O)N1CCC[C@H]1C(=O)O)c1ccccc1 the “Mean aortic blood pressure” value (Rattus norvegicus [8]) was 190 mmHg, the Mean aortic blood pressure (Rattus norvegicus [9]) was -12 mmHg and the “Mean aortic blood pressure” value (Rattus norvegicus [10]) was 178 mmHg.

For C[C@H](CS)C(=O)N1CCC[C@H]1C(=O)O [CAPTOPRIL], the “Mean aortic blood pressure” value (Rattus norvegicus [11]) was 99 mmHg and the Mean aortic blood pressure (Rattus norvegicus [12]) was -93 mmHg.
